A word on the viability: it is a read-out of living cells in per cent, often relative to untreated cells. By inhibition is commonly meant the change of the read-out against control, counted positive when it falls.

Active and inactive are the calls of the source.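 Rule for the calls, unless noted: active = viability at or below 30% in both replicate assays; inconclusive = viability at or below 30% in just one of the two assays; inactive = the rest.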

The text below walks through data of PubChem BioAssay.

Assay [1] is described as follows: Her2 expression decrease, cell viability multiplex – SKBR3 breast tumor cells, AlphaScreen, ATP viability, primary screen (AID 461;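 active = Her2 level under about 52% in both replicate screens, with viability over 70% of control, limit read from the data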;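 for Her2 level: lower value means less Her2 protein in the cells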;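 for viability: percent of carrier control wells set as 100% viability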). The settings on record: SKBR3 Her2 protein level, 18-24 h, measured here: SKBR3 viability, ATP luminescence, at 10 µM. Background: In Alpha technology, singlet oxygen from a donor bead excites a nearby acceptor bead.
Assay [2] deals with Receptor tyrosine-protein kinase erbB-2 (Homo sapiens) (UniProt P04626). The assay is described as above. The settings on record: 18-24 h, at 10 µM, stronger effect = lower value.
Sequence of Receptor tyrosine-protein kinase erbB-2 (Homo sapiens) (P04626 whole entry, looked up): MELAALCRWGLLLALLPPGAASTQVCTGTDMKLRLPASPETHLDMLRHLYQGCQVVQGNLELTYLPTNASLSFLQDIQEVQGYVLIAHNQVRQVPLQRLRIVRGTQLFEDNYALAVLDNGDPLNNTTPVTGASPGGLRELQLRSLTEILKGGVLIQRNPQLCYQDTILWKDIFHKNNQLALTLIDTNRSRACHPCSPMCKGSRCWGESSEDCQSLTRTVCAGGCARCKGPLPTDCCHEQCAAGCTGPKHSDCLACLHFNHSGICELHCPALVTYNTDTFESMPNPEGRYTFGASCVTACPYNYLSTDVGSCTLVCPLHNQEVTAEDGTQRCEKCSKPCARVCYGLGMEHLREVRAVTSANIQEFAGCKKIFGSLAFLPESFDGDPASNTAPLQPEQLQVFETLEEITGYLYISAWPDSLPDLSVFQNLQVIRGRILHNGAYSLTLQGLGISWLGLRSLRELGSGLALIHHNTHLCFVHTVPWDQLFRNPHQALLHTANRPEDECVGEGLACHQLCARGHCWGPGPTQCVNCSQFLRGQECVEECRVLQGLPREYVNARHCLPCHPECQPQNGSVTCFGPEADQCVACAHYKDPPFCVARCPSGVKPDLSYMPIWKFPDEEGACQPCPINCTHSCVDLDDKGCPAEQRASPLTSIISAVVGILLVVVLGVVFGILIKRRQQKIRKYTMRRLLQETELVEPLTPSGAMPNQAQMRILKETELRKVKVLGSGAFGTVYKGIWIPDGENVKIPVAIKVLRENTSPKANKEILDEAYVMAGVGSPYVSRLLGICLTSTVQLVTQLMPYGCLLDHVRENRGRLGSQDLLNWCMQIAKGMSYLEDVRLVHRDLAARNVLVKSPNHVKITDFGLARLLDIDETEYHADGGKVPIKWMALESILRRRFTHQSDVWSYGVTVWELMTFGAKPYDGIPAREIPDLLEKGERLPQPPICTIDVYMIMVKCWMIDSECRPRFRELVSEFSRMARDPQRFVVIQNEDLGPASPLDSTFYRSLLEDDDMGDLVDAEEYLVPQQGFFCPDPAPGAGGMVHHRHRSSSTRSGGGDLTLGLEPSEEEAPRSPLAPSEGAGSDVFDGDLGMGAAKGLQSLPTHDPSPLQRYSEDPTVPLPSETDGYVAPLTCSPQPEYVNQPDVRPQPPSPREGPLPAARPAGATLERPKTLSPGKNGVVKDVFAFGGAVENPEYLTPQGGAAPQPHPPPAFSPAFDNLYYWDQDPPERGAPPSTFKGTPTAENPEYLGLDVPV
Assay [3] in a line: reduced viability of SK-BR-3 breast cancer cells – cell-based, 24 h, human, pilot screen (AID 572;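 active = viability at or below 10% of carrier control in both of two separate runs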;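 note: compound exposure lasted between 18 and 24 h rather than exactly 24 h; 100% = carrier-treated control wells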). The settings on record: SK-BR-3 viability, CellTiter-Glo luminescence, at 10 µM, stronger effect = lower value. Background: ATP-based viability assays read luminescence as a measure of living cells.
Assay [4] is described as follows: HUVEC growth inhibition – cell-based, human, primary screen (AID 575).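 Note: 100% = median of untreated cell wells with 0.1% DMSO on each plate.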 The settings on record: HUVEC proliferation, CellTiter-Glo luminescence, 72 h; at 10 µM; stronger effect = lower value. In a few lines:
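System – primary HUVEC, no more than 12 passages · Medium – Low-serum (2% FBS) EBM, supplemented · Times – 72 h exposure, 37 °C, 5% CO2, 30 min RT equilibration · Measured by – luminescent ATP assay · Read-out – % viability relative to median vehicle-well signal on each plate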

Assay [5] is described as follows: H69AR cell proliferation blockers – human, duplicate replicates, primary screen (AID 580;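 active = viability at or under a set limit in both replicates, limit being median viability minus 3 SD, cut at about 48% in these data, passing the limit was not always enough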;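 note: 100% = mean luminescence of untreated wells and 0% = no signal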). The settings on record: H69AR lung tumor cells viability, ATP luminescence, 72 h; at 10 µM; stronger effect = lower value.
Assay [6] is described as follows: MRP1 drug-resistance reversers in H69AR cells – cell-based, doxorubicin co-treatment, pilot screen (AID 601;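 active = viability loss from added drug above about 55%, and viability with drug at most 40%, in both replicates, limit read from the data, passing the limit was not always enough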). The settings on record: CellTiter-Glo, 72 h, at 10 µM; for differential viability (reversal): stronger effect = higher value.
The nature of assay [7]: yeast transport mutant growth inhibition pilot in 384-well plates, post-Golgi transport modulator project (AID 636; in the data active = inhibition above about 31%). The settings on record: absorbance 615 nm, about 18 h, stronger effect = higher value.
Assay [8] is described as follows: growth suppression of yeast trafficking mutant, preliminary HTS, modulators of trafficking downstream of Golgi apparatus project, 1536-format plate, OD 615 nm (AID 637; in the data active = inhibition above about 30%). The settings on record: yeast transport mutant growth, absorbance 615 nm, 18 h; stronger effect = higher value.
Setting [9] is: H69AR cells + 2 uM doxorubicin, measured here: viability with 2 uM doxorubicin, stronger effect = lower value.
[10] abbreviates: H69AR cells, compound alone cytotoxicity.

For `Cc1noc(C)c1C(=O)OCC(=O)Nc1ccccc1C(=O)NC(C)c1ccccc1` (stereo not given), the viability is 90.5% in assay [1]; 90.5% (inactive) in assay [3]; 70.5% (inactive) in assay [4]; 87.2% (inactive) in assay [5]; 94.1% in assay [6] (setting [9]); 87.2% in assay [6] (setting [10]). In addition, the Her2 level in assay [2] was 86% (inactive). In assay [6] (H69AR cells + 2 uM doxorubicin), the differential viability (reversal) was -6.91% (inactive). Moreover, the inhibition is -4.93% (inactive) in assay [7] and 6.72% (inactive) in assay [8].
As for `CCCC(C)C(=O)Nc1ccc(C(N)=O)cc1` (stereo not given), the viability is 95% in assay [1]; 95% (inactive) in assay [3]; 96% (inactive) in assay [4]; 93.1% (inactive) in assay [5]; 85.7% in assay [6] (setting [9]); 93.1% in assay [6] (setting [10]). In assay [2], the Her2 level was 93.5% (inactive). In addition, the differential viability (reversal) in assay [6] (H69AR cells + 2 uM doxorubicin) was 7.36% (inactive). Moreover, the inhibition was -5.81% (inactive) in assay [7] and -1.33% (inactive) in assay [8].
Regarding `O=C(Nc1cccc(F)c1)c1cccc(S(=O)(=O)N2CCOCC2)c1`, the viability in assay [1] was 107%; in assay [3], 107% (inactive); in assay [4], 92.8% (inactive); in assay [5], 91.6% (inactive); in assay [6] (setting [9]), 91%; in assay [6] (setting [10]), 91.6%. Moreover, the Her2 level in assay [2] was 87% (inactive). Also, in assay [6] (H69AR cells + 2 uM doxorubicin), the differential viability (reversal) was 0.615% (inactive). Further, the inhibition in assay [7] is -6.71% (inactive); in assay [8], -5.71% (inactive).
For the compound `CC1(C)CNC(=O)CC(C)(C)N1O`, the viability in assay [1] was 90%; in assay [3], 90% (inactive); in assay [4], 101% (inactive); in assay [5], 95.6% (inactive); in assay [6] (setting [9]) it was 92.6%; in assay [6] (setting [10]), 95.6%. For the same compound, the Her2 level in assay [2] is 129% (inactive). In assay [6] (H69AR cells + 2 uM doxorubicin), the differential viability (reversal) is 3.01% (inactive). Moreover, the inhibition in assay [7] was -1.43% (inactive); in assay [8], 0% (inactive).
For the compound `CCCn1c(N2CCN(CC(=O)Nc3ccc4c(c3)OCCO4)CC2)nc2ccccc21`, the viability in assay [1] is 88.5%; in assay [3] it was 88.5% (inactive); in assay [4], 87.4% (inactive); in assay [5], 88.9% (inactive); in assay [6] (setting [9]), 88.3%; in assay [6] (setting [10]) it was 88.9%. The Her2 level in assay [2] is 96% (inactive). Moreover, the differential viability (reversal) in assay [6] (H69AR cells + 2 uM doxorubicin) is 0.63% (inactive). The inhibition in assay [7] was -6.18% (inactive); in assay [8], 4.59% (inactive).
Take `CCCCC(=O)NCCNc1nc2c(c(=O)n(C)c(=O)n2C)n1Cc1ccccc1`: the viability is 116% in assay [1]; 116% (inactive) in assay [3]; 99.3% (inactive) in assay [4]; 94.6% (inactive) in assay [5]; 98.7% in assay [6] (setting [9]); 94.6% in assay [6] (setting [10]). Moreover, in assay [2], the Her2 level is 83% (inactive). Also, in assay [6] (H69AR cells + 2 uM doxorubicin), the differential viability (reversal) is -4.03% (inactive). For the same compound, the inhibition is -5.68% (inactive) in assay [7] and 2.06% (inactive) in assay [8].
For `Brc1cccc(-c2cnc3n2CCCCC3)c1`, the viability in assay [1] was 95.5%; in assay [3] it was 95.5% (inactive); in assay [4], 67.1% (inactive); in assay [5], 91.5% (inactive); in assay [6] (setting [9]), 80.4%; in assay [6] (setting [10]), 91.5%. Moreover, the Her2 level in assay [2] is 89.5% (inactive). Further, in assay [6] (H69AR cells + 2 uM doxorubicin), the differential viability (reversal) is 11.1% (inactive). Further, the inhibition is -6.53% (inactive) in assay [7] and 4.26% (inactive) in assay [8].
On to `COc1ccc(CC(=O)OCc2nnc(C3COc4ccccc4O3)o2)cc1OC` (stereo not given), for which the viability is 116% in assay [1]; 116% (inactive) in assay [3]; 91.3% (inactive) in assay [4]; 104% (inactive) in assay [5]; 83.7% in assay [6] (setting [9]); 104% in assay [6] (setting [10]). The Her2 level in assay [2] is 104% (inactive). The differential viability (reversal) in assay [6] (H69AR cells + 2 uM doxorubicin) was 19.8% (inactive). Moreover, the inhibition in assay [7] is -2% (inactive); in assay [8] it was -1.64% (inactive).
Take `C=CCn1c(N)c(C(=O)NCCC2=CCCCC2)sc1=S`: the viability in assay [1] is 85.5%; in assay [3] it was 85.5% (inactive); in assay [4], 44.6% (inactive); in assay [5] it was 83.2% (inactive); in assay [6] (setting [9]) it was 76%; in assay [6] (setting [10]) it was 83.2%. Besides, the Her2 level in assay [2] was 92.5% (inactive). Besides, in assay [6] (H69AR cells + 2 uM doxorubicin), the differential viability (reversal) is 7.14% (inactive). Moreover, the inhibition is -6.49% (inactive) in assay [7] and -0.95% (inactive) in assay [8].
In the case of `COc1cccc(-n2c(C)nc3c(cnn3-c3ccc(C)cc3)c2=O)c1`, the viability in assay [1] is 86%; in assay [3], 86% (inactive); in assay [4], 79.6% (inactive); in assay [5] it was 90.4% (inactive); in assay [6] (setting [9]) it was 102%; in assay [6] (setting [10]), 90.4%. In assay [2], the Her2 level is 102% (inactive). Moreover, in assay [6] (H69AR cells + 2 uM doxorubicin), the differential viability (reversal) was -12% (inactive). Besides, the inhibition is 0.66% (inactive) in assay [7] and -10.5% (inactive) in assay [8].
Regarding `CCC(=O)Nc1ccc(Cl)c(NC(=O)C(C)C)c1`, the viability was 97% in assay [1]; 97% (inactive) in assay [3]; 87.9% (inactive) in assay [4]; 111% (inactive) in assay [5]; 103% in assay [6] (setting [9]); 111% in assay [6] (setting [10]). The Her2 level in assay [2] was 80% (inactive). Besides, in assay [6] (H69AR cells + 2 uM doxorubicin), the differential viability (reversal) is 7.54% (inactive). For the same compound, the inhibition in assay [7] is -7.97% (inactive); in assay [8], 6.07% (inactive).
For `CC(C)C(c1nnnn1CC1CCCO1)N1CCN(Cc2ccc3c(c2)OCO3)CC1` (stereo not given), the viability in assay [1] is 102%; in assay [3] it was 102% (inactive); in assay [4] it was 113% (inactive); in assay [5], 95.3% (inactive); in assay [6] (setting [9]), 90.3%; in assay [6] (setting [10]), 95.3%. In assay [2], the Her2 level was 82.5% (inactive). In addition, the differential viability (reversal) in assay [6] (H69AR cells + 2 uM doxorubicin) is 4.93% (inactive). The inhibition in assay [7] is -6.44% (inactive); in assay [8], -3.97% (inactive).
In the case of `CC(CCc1ccccc1)NCc1ccncc1` (stereo not given), the viability in assay [1] was 102%; in assay [3], 102% (inactive); in assay [4], 108% (inactive); in assay [5] it was 84.9% (inactive); in assay [6] (setting [9]) it was 89.2%; in assay [6] (setting [10]) it was 84.9%. Also, in assay [2], the Her2 level was 99.5% (inactive). Further, the differential viability (reversal) in assay [6] (H69AR cells + 2 uM doxorubicin) is -4.29% (inactive). The figures for the inhibition in assay [7] and in assay [8] were -6.53% (inactive) and 0.48% (inactive), respectively.
In the case of `Cn1nnnc1SCC(=O)NC1CCCCC1`, the viability in assay [1] is 77.5%; in assay [3], 77.5% (inactive); in assay [4], 108% (inactive); in assay [5] it was 96.1% (inactive); in assay [6] (setting [9]), 97.2%; in assay [6] (setting [10]) it was 96.1%. Further, the Her2 level in assay [2] was 77% (inactive). Also, the differential viability (reversal) in assay [6] (H69AR cells + 2 uM doxorubicin) is -1.11% (inactive). The inhibition was -5.95% (inactive) in assay [7] and -2.62% (inactive) in assay [8].
As to `CCOc1ccc(CNC(=O)C2CCCN(S(C)(=O)=O)C2)cc1OC` (stereo not given), the viability in assay [1] was 77%; in assay [3], 77% (inactive); in assay [4], 102% (inactive); in assay [5], 98.8% (inactive); in assay [6] (setting [9]) it was 90.9%; in assay [6] (setting [10]) it was 98.8%. For the same compound, the Her2 level in assay [2] is 133% (inactive). The differential viability (reversal) in assay [6] (H69AR cells + 2 uM doxorubicin) was 7.88% (inactive). The figures for the inhibition in assay [7] and in assay [8] were -1.67% (inactive) and 0.17% (inactive), respectively.
As for `c1ccc2c(c1)[nH]c1c(N3CCC4(CC3)OCCO4)ncnc12`, the viability is 96.5% in assay [1]; 96.5% (inactive) in assay [3]; 65.2% (inactive) in assay [4]; 92.2% (inactive) in assay [5]; 86.7% in assay [6] (setting [9]); 92.2% in assay [6] (setting [10]). For the same compound, in assay [2], the Her2 level is 77% (inactive). In addition, the differential viability (reversal) in assay [6] (H69AR cells + 2 uM doxorubicin) is 5.46% (inactive). The inhibition in assay [7] and in assay [8] was -3.87% (inactive) throughout.
